Laboratory results taken from ChEMBL document CHEMBL4257446, “Synthesis and biological evaluation of chalcone-linked pyrazolo[1,5-a]pyrimidines as potential anticancer agents” (Medchemcomm, 2017).
The source made the active and inactive calls. The calls are words filed in the database; no cut-off is given here.

Experiments:
MDA-MB-231 = test: Antiproliferative activity against human MDA-MB-231 cells after 24 hrs by MTT assay; assay type: functional, cell-based; conditions: MDA-MB-231, 24 h
Summary of the method: (§1)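 Cells exposed to a range of compound concentrations; viability read by MTT assay. IC50 (concentration giving 50% growth inhibition) calculated and reported as mean ± S.D. of three independent experiments, each run in triplicate.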

A549 [1] = test: Antiproliferative activity against human A549 cells after 24 hrs by MTT assay; assay type: functional, cell-based; conditions: A549, 24 h; summary of the method: as §1
DU-145 = test: Antiproliferative activity against human DU145 cells after 24 hrs by MTT assay; assay type: functional, cell-based; conditions: DU-145, 24 h; summary of the method: as §1
HEK293 [2] = test: Antiproliferative activity against HEK293 cells after 24 hrs by MTT assay; assay type: cell-based; conditions: Homo sapiens, HEK293, 24 h
A549 [3] = test: Cell cycle arrest in human A549 cells assessed as accumulation of cells at G2/M phase at 2 uM after 24 hrs by propidium iodide staining-based flow cytometric analysis (reference value: 20.4%); assay type: functional
HEK293 [4] = test: Cell cycle arrest in HEK293 cells after 24 hrs by propidium iodide staining-based flow cytometric analysis; conditions: human, hek293, 24 h
A549 [5] = test: Decrease in STAT3 protein expression in human A549 cells in STAT3 levels at 2 uM after 24 hrs by Western blot analysis; assay type: functional, cell-based
Summary of the method: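 A549 cells exposed at 2 μM final concentration and collected 24 h later. Total protein lysate extracted and immunoblotted with antibodies against the EGFR/STAT3 pathway proteins. Erlotinib-treated cells were the positive control and untreated cells the negative control.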

A549 [6] = test: Induction of apoptosis in human A549 cells assessed as increase in p53 levels at 2 uM after 24 hrs by Western blot analysis; assay type: functional, cell-based
Summary of the method: (§2)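 A549 cells given 2 μM final concentration for 24 h. Total lysate probed by western blot for apoptosis-related proteins (Bax, p53, p21, caspase-3, Bcl2). Erlotinib served as positive control and untreated cells as negative control.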

A549 [7] = test: Induction of apoptosis in human A549 cells assessed as increase in p21 levels at 2 uM after 24 hrs by Western blot analysis; assay type: functional, cell-based; summary of the method: as §2
A549 [8] = test: Induction of apoptosis in human A549 cells assessed as increase in Bax levels at 2 uM after 24 hrs by Western blot analysis; assay type: functional, cell-based; summary of the method: as §2
A549 [9] = test: Induction of apoptosis in human A549 cells assessed as decrease in Bcl2 levels at 2 uM after 24 hrs by Western blot analysis; assay type: functional, cell-based; summary of the method: as §2
HEK293 [10] = test: Induction of apoptosis in HEK293 cells assessed as effect on p21 levels after 24 hrs by Western blot analysis; assay type: cell-based; conditions: human, hek293, 24 h
HEK293 [11] = test: Induction of apoptosis in HEK293 cells assessed as effect on p53 levels after 24 hrs by Western blot analysis; assay type: cell-based; conditions: human, hek293, 24 h
HEK293 [12] = test: Induction of apoptosis in HEK293 cells assessed as effect on Bax levels after 24 hrs by Western blot analysis; assay type: cell-based; conditions: human, hek293, 24 h
HEK293 [13] = test: Induction of apoptosis in HEK293 cells assessed as effect on Bcl2 levels after 24 hrs by Western blot analysis; assay type: cell-based; conditions: human, hek293, 24 h
A549 [14] = test: Induction of apoptosis in human A549 cells assessed as decrease in pro-caspase-9 levels at 2 uM after 24 hrs by Western blot analysis; assay type: functional, cell-based

Row | SMILES | IC50 (MDA-MB-231) [µM] | IC50 (A549 [1]) [µM] | IC50 (DU-145) [µM] | IC50 (HEK293 [2]) [µM] | also measured
1 | COc1ccc(-c2cc(/C=C/C(=O)c3ccc(C)cc3)nc3cc(-c4ccccc4)nn23)cc1OC | 19.8 | 17.2 | 26.8 | 62.6 | –
2 | COc1ccc(C(=O)/C=C/c2cc(-c3ccc(OC)cc3)n3nc(-c4ccccc4)cc3n2)cc1 | 6.3 | 2.9 | 8.5 | 36.1 | Activity (A549 [3]): 29.6%; Activity (HEK293 [4]): Non-Toxic; Activity (A549 [5]): Active; Activity (A549 [6]): Active; Activity (A549 [7]): Active; Activity (A549 [8]): Active; Activity (A549 [9]): Active; Activity (HEK293 [10]): Non-Toxic; Activity (HEK293 [11]): Non-Toxic; Activity (HEK293 [12]): Non-Toxic; Activity (HEK293 [13]): Non-Toxic; Activity (A549 [14]): Active
3 | COc1ccc(-c2cc(/C=C/C(=O)c3cc(OC)c(OC)c(OC)c3)nc3cc(-c4ccccc4)nn23)cc1OC | 4.7 | 7.2 | 8.3 | 35 | Activity (A549 [3]): 33.11%; Activity (HEK293 [4]): Non-Toxic; Activity (A549 [5]): Active; Activity (A549 [6]): Active; Activity (A549 [7]): Active; Activity (A549 [8]): Active; Activity (A549 [9]): Active; Activity (HEK293 [10]): Non-Toxic; Activity (HEK293 [11]): Non-Toxic; Activity (HEK293 [12]): Non-Toxic; Activity (HEK293 [13]): Non-Toxic; Activity (A549 [14]): Active
4 | COc1cc(-c2cc(C(=O)/C=C/c3ccccc3)nc3cc(-c4ccccc4)nn23)cc(OC)c1OC | 19.2 | 18 | 16.3 | 44.8 | –
5 | COc1ccc(-c2cc(/C=C/C(=O)c3ccccc3)nc3cc(-c4ccccc4)nn23)cc1OC | 11.8 | 10.7 | 10 | 51.2 | –
6 | COc1ccc(/C=C/C(=O)c2cc(-c3cc(OC)c(OC)c(OC)c3)n3nc(-c4ccccc4)cc3n2)cc1OC | 14.2 | 20.5 | 15.3 | 41 | –
7 | COc1ccc(-c2cc(C(=O)/C=C/c3ccc(Cl)cc3)nc3cc(-c4ccccc4)nn23)cc1OC | 23.7 | 22 | 22.4 | 39.1 | –
8 | COc1cc(/C=C/C(=O)c2cc(-c3cc(OC)c(OC)c(OC)c3)n3nc(-c4ccccc4)cc3n2)cc(OC)c1OC | 18.4 | 25.9 | 17.9 | 41 | –
9 | COc1cc(-c2cc(C(=O)/C=C/c3ccc(Cl)cc3)nc3cc(-c4ccccc4)nn23)cc(OC)c1OC | 21.6 | 23.8 | 19.5 | 53.9 | –
10 | COc1ccc(-c2cc(/C=C/C(=O)c3ccc(OC)c(OC)c3)nc3cc(-c4ccccc4)nn23)cc1 | 8.7 | 7.4 | 16.4 | 48.5 | –
11 | C#Cc1cccc(Nc2ncnc3cc(OCCOC)c(OCCOC)cc23)c1 [ERLOTINIB] | 14.7 | 10.4 | 18.4 | 30.3 | Activity (A549 [3]): 24.5%; Activity (HEK293 [4]): Non-Toxic; Activity (A549 [5]): inactive
12 | COc1cc(-c2cc(/C=C/C(=O)c3ccccc3)nc3cc(-c4ccccc4)nn23)cc(OC)c1OC | 15.8 | 18.2 | 34.3 | ≥ 100 | –

Now from value to molecule, other results behind:

Row | IC50 (MDA-MB-231) [µM] | IC50 (A549 [1]) [µM] | IC50 (DU-145) [µM] | SMILES | IC50 (HEK293 [2]) [µM] | also measured
13 | 2.6 | 3.9 | 7.2 | COc1ccc(C(=O)/C=C/c2cc(-c3ccc(OC)c(OC)c3)n3nc(-c4ccccc4)cc3n2)cc1OC | 32.5 | Activity (A549 [3]): 29.5%; Activity (HEK293 [4]): Non-Toxic; Activity (A549 [5]): Active; Activity (A549 [6]): Active; Activity (A549 [7]): Active; Activity (A549 [8]): Active; Activity (A549 [9]): Active; Activity (HEK293 [10]): Non-Toxic; Activity (HEK293 [11]): Non-Toxic; Activity (HEK293 [12]): Non-Toxic; Activity (HEK293 [13]): Non-Toxic; Activity (A549 [14]): Active
14 | 32.5 | 15.5 | 29.3 | COc1cc(-c2cc(/C=C/C(=O)c3ccc(Cl)cc3)nc3cc(-c4ccccc4)nn23)cc(OC)c1OC | ≥ 100 | –
15 | 23.3 | 18.6 | 15.6 | COc1ccc(-c2cc(C(=O)/C=C/c3ccccc3)nc3cc(-c4ccccc4)nn23)cc1OC | 64.1 | –
16 | 16.5 | 21.2 | 16.9 | COc1ccc(/C=C/C(=O)c2cc(-c3cc(OC)c(OC)c(OC)c3)n3nc(-c4ccccc4)cc3n2)cc1 | 46.6 | –
17 | 13.5 | 10.6 | 15.4 | COc1cc(-c2cc(/C=C/C(=O)c3ccc(C)c(C)c3)nc3cc(-c4ccccc4)nn23)cc(OC)c1OC | 72.5 | –
18 | 22.6 | 22.2 | 19.5 | COc1ccc(-c2cc(C(=O)/C=C/c3ccc(C)cc3)nc3cc(-c4ccccc4)nn23)cc1OC | 57.4 | –
19 | 18.3 | 17.8 | 29.9 | COc1ccc(C(=O)/C=C/c2cc(-c3cc(OC)c(OC)c(OC)c3)n3nc(-c4ccccc4)cc3n2)cc1OC | 81.7 | –
20 | 13.9 | 11.9 | 14.6 | COc1ccc(C(=O)/C=C/c2cc(-c3ccc(OC)c(OC)c3)n3nc(-c4ccccc4)cc3n2)cc1 | 40 | –
21 | 13.2 | 14.6 | 25.2 | COc1ccc(C(=O)/C=C/c2cc(-c3cc(OC)c(OC)c(OC)c3)n3nc(-c4ccccc4)cc3n2)cc1 | 79.8 | –
22 | 16.7 | 15.4 | 14.7 | COc1ccc(-c2cc(C(=O)/C=C/c3cc(OC)c(OC)c(OC)c3)nc3cc(-c4ccccc4)nn23)cc1OC | 46.8 | –
23 | 9.9 | 8.6 | 13.7 | COc1ccc(-c2cc(/C=C/C(=O)c3ccccc3)nc3cc(-c4ccccc4)nn23)cc1 | 53.2 | –
24 | 22 | 19.3 | 14.9 | COc1ccc(/C=C/C(=O)c2cc(-c3ccc(OC)c(OC)c3)n3nc(-c4ccccc4)cc3n2)cc1 | 50.7 | –
25 | 11.5 | 9.3 | 12.1 | COc1ccc(-c2cc(/C=C/C(=O)c3ccc(C)c(C)c3)nc3cc(-c4ccccc4)nn23)cc1OC | 46.2 | –
26 | 17.1 | 15.4 | 21.3 | COc1ccc(-c2cc(/C=C/C(=O)c3ccc(Cl)cc3)nc3cc(-c4ccccc4)nn23)cc1OC | 44.1 | –
27 | 24.3 | 20.5 | 34.9 | COc1cc(C(=O)/C=C/c2cc(-c3cc(OC)c(OC)c(OC)c3)n3nc(-c4ccccc4)cc3n2)cc(OC)c1OC | ≥ 100 | –
28 | 23.9 | 19.4 | 27.1 | COc1cc(-c2cc(/C=C/C(=O)c3ccc(C)cc3)nc3cc(-c4ccccc4)nn23)cc(OC)c1OC | 50.4 | –
29 | 18.6 | 20 | 21.9 | COc1cc(-c2cc(C(=O)/C=C/c3ccc(C)cc3)nc3cc(-c4ccccc4)nn23)cc(OC)c1OC | 56.1 | –
